Measured values reported in ChEMBL document CHEMBL1141864, “Structure-activity relationships in 1,4-benzodioxan-related compounds. 8.(1) {2-[2-(4-chlorobenzyloxy)phenoxy]ethyl}-[2-(2,6-dimethoxyphenoxy)ethyl]amine (clopenphendioxan) as a tool to highlight the involvement of alpha1D- and alpha1B-adrenoreceptor subtypes in the regulation of human PC-3 …” (J Med Chem, 2005).
Calls of active or inactive are those of the source. The calls are words filed in the database; no cut-off is given here.

How the values were obtained:
[1] = target: T1, Alpha-1D adrenergic receptor (Rattus norvegicus) (UniProt P23944); experiment: ADRA1D blocking activity assessed by antagonism of (-)-NE induced contractions on isolated rat thoracic aorta; type: functional, tissue-based
T1 sequence (whole entry): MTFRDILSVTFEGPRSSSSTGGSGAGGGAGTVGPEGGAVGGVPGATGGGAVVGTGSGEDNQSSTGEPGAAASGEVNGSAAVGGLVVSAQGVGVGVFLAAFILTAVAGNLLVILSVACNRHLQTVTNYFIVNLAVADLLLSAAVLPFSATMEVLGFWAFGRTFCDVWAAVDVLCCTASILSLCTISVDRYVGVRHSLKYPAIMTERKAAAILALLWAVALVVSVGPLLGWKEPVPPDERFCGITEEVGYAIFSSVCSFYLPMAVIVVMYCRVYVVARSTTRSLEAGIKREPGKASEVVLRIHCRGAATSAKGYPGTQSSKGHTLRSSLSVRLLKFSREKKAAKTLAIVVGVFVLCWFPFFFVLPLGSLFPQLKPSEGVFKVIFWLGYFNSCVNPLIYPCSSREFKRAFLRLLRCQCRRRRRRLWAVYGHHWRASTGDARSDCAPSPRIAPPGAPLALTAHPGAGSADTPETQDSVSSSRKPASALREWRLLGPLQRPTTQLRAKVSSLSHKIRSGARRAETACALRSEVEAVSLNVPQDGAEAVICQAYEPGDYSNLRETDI
Outline: (§1)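 Isolated rat tissue: each antagonist concentration tested four times over 0.01–1 μM; pK_B calculated by van Rossum method from shifts of (-)-noradrenaline contraction curves (vas deferens, α1A; thoracic aorta, α1D) or (-)-phenylephrine contraction curves (spleen, α1B).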

[2] = target: T2, Alpha-1B adrenergic receptor (Rattus norvegicus) (UniProt P15823); experiment: ADRA1B blocking activity assessed by antagonism of (-)-phenylephrine induced contractions on isolated rat spleen; type: functional, tissue-based; outline: as §1
T2 sequence (whole entry): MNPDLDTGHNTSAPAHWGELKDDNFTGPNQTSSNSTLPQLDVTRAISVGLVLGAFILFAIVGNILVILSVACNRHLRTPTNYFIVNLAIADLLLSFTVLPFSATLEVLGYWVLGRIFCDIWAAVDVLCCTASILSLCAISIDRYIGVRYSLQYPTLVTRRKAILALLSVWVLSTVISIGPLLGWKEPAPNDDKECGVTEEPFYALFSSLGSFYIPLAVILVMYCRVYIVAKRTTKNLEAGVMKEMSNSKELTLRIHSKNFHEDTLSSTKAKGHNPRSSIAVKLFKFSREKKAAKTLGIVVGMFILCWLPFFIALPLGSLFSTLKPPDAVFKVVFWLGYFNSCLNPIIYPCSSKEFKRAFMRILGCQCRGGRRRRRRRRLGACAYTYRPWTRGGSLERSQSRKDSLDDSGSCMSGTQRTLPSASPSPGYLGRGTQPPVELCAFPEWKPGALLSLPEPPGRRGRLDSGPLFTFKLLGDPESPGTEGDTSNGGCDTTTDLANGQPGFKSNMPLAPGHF

[3] = target: T3, Alpha-1A adrenergic receptor (Rattus norvegicus) (UniProt P43140); experiment: ADRA1A blocking activity assessed by antagonism of (-)-NE induced contractions on isolated rat prostatic vas deferens; type: functional, tissue-based; outline: as §1
T3 sequence (whole entry): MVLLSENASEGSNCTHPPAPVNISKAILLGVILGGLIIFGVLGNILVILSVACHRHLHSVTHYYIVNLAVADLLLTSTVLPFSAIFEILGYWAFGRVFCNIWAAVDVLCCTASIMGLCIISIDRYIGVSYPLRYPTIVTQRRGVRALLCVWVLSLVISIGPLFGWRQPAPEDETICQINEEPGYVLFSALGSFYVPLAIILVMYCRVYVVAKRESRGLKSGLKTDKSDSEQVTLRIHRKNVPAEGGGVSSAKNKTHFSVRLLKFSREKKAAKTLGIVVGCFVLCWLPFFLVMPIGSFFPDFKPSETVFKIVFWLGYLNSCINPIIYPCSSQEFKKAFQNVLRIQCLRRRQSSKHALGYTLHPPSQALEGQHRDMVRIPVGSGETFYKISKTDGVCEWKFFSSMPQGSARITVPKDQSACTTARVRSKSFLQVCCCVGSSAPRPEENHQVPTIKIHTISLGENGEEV

[4] = test system: PC-3; experiment: Cytotoxic activity on human PC3 prostate cancer cells by SRB assay; type: functional; conditions: Homo sapiens, PC-3
Outline: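 NCI-protocol SRB assay on PC-3 cells grown in DMEM/10% FBS/2 mM glutamine. Seeded 24 h, then compounds in medium for 48 h at 37 °C, 5% CO2, in quadruplicate. A time-zero plate was read. Cells TCA-fixed, stained with 0.4% SRB, absorbance at 520 nm. GI50, TGI and LC50 interpolated from % growth versus log concentration.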

[5] = test system: PC-3; experiment: Ability to stimulate PC3 cell proliferation by BrdU incorporation using colorimetric ELISA at 10 uM; type: functional, Homo sapiens
Outline: (§2)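 PC-3 cells (DMEM, 10% FBS, 2 mM L-glutamine) seeded at 7 × 10⁴/well, settled 24 h at 37 °C, 5% CO₂. NE added (0, 0.1, 1, 10, 50 μM) for 16 h. BrdU present during the last 4 h; incorporation read by colorimetric BrdU cell-proliferation ELISA. Expressed as % growth vs untreated. Mean ± SD of three separate experiments.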

[6] = test system: PC-3; experiment: Ability to stimulate PC3 cell proliferation by BrdU incorporation using colorimetric ELISA at 50 uM; type: functional, Homo sapiens; outline: as §2
[7] = test system: PC-3; experiment: Inhibition of NE-induced increase of PC3 cell proliferation using ELISA BrdU; type: functional, cell-based; conditions: Homo sapiens
Outline: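 PC-3 cells (7×10^4/well) plated 24 h, then given noradrenaline (0–50 μM) alone or with antagonist (1 μM, or 0.5 μM for one compound) for 16 h. BrdU added for the last 4 h and read by colorimetric ELISA as % growth; mean ± SD of three experiments.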

| SMILES | pKb [1] | pKb [2] | pKb [3] | GI50 [4] | LC50 (50% lethal concentration) [4] | TGI [4] | Activity [5] | Activity [6] | Activity [7] |
| --- | --- | --- | --- | --- | --- | --- | --- | --- | --- |
| COc1cccc(OC)c1OCCNCCOc1ccccc1OCc1ccc(OC(C)C)cc1 | 9.14 | 8.62 | 8.17 | 2 µM | 63.1 µM | 17.8 µM |  |  |  |
| NC[C@H](O)c1ccc(O)c(O)c1 [NOREPINEPHRINE] |  |  |  |  |  |  | 33% | 65% |  |
| CCOc1ccc(COc2ccccc2OCCNCCOc2c(OC)cccc2OC)cc1 | 9.11 | 8.23 | 8.5 | 5.2 µM | 51.3 µM | 18.2 µM |  |  |  |
| COc1cc2nc(N3CCN(C(=O)C4COc5ccccc5O4)CC3)nc(N)c2cc1OC (centres undefined) [DOXAZOSIN] | 8.97 | 9.51 | 8.69 |  |  | 49 µM |  |  | inactive |
